Test results: ChEMBL document CHEMBL1833894, “The effect of a bromide leaving group on the properties of nitro analogs of the duocarmycins as hypoxia-activated prodrugs and phosphate pre-prodrugs for antitumor therapy” (Bioorg Med Chem, 2011)

Legend:
SiHa [1] = test: Cytotoxicity against human SiHa cells assessed as reduction in cell density compound treated for 4 hrs under hypoxic condition measured after 5 days by sulforhodamine B assay; assay type: functional, cell-based
Method in brief: (§1)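 Log-phase monolayers exposed to drug for 4 h under aerobic (20% O₂) or anoxic (<20 ppm O₂) conditions, then stained with sulforhodamine B 5 days later. IC50 interpolated as the concentration cutting cell density to 50% of same-plate controls; mean of 3–6 experiments.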

HT-29 [2] = test: Cytotoxicity against human HT29 cells assessed as reduction in cell density compound treated for 4 hrs under hypoxic condition measured after 5 days by sulforhodamine B assay; assay type: functional, cell-based; method in brief: as §1
SiHa [3] = test: Ratio IC50 for human SiHa cells under oxic condition to IC50 for human SiHa cells under hypoxic condition; assay type: functional
Method in brief: (§2)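 Oxic IC50 divided by hypoxic IC50 (4 h exposure at 20% O₂ vs <20 ppm O₂, sulforhodamine B read-out 5 days later), taken as means of intraexperiment ratios over 2–6 experiments.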

SiHa [4] = test: Cytotoxicity against human SiHa cells assessed as reduction in cell density compound treated for 4 hrs under oxic condition measured after 5 days by sulforhodamine B assay; assay type: functional, cell-based; method in brief: as §1
HT-29 [5] = test: Cytotoxicity against human HT29 cells assessed as reduction in cell density compound treated for 4 hrs under oxic condition measured after 5 days by sulforhodamine B assay; assay type: functional, cell-based; method in brief: as §1
HT-29 [6] = test: Ratio IC50 for human HT29 cells under oxic condition to IC50 for human HT29 cells under hypoxic condition; assay type: functional; method in brief: as §2
SiHa [7] = test: Antitumor activity against human SiHa cells xenografted in CD1-Foxn1nu/nu nude mouse assessed as log10 clonogens/g tumor at 42 umol/kg, iv administered 5 mins after irradiated with gamma-15 Gy measured after 18 hrs (reference value: 5.34 +/- 0.04 to 5.73 +/- 0.15 no unit); assay type: functional
SiHa [8] = test: Antitumor activity against human SiHa cells xenografted in CD1-Foxn1nu/nu nude mouse assessed as log10 clonogens/g tumor at 42 umol/kg, iv measured after 18 hrs (reference value: 7.15 +/- 0.01 to 7.62 +/- 0.2 no unit); assay type: functional
SiHa [9] = test: Antitumor activity against human SiHa cells xenografted in CD1-Foxn1nu/nu nude mouse assessed as hypoxic log10 cell kill at 42 umol/kg, iv administered 5 mins after irradiated with gamma-15 Gy measured after 18 hrs; assay type: functional
Method in brief: (§3)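 Male nude mice bearing subcutaneous SiHa tumours, from 10⁷ cultured cells, randomised at a mean diameter of 8–10 mm. Phosphate given iv in phosphate-buffered saline with 4 equiv sodium bicarbonate, 5 min after whole-body cobalt-60 15 Gy. Tumours excised 18 h later for clonogenic assay (log10 clonogens/g), 5 mice per group. Hypoxic log cell kill = radiation + drug versus radiation alone; ANOVA with Holm-Sidak.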

SiHa [10] = test: Antitumor activity against human SiHa cells xenografted in CD1-Foxn1nu/nu nude mouse assessed as hypoxic log10 cell kill at 30 umol/kg, iv administered 5 mins after irradiated with gamma-15 Gy measured after 18 hrs; assay type: functional; method in brief: as §3
SiHa [11] = test: Antitumor activity against human SiHa cells xenografted in CD1-Foxn1nu/nu nude mouse assessed as log10 clonogens/g tumor at 30 umol/kg, iv administered 5 mins after irradiated with gamma-15 Gy measured after 18 hrs (reference value: 5.34 +/- 0.04 to 5.73 +/- 0.15 no unit); assay type: functional
SiHa [12] = test: Antitumor activity against human SiHa cells xenografted in CD1-Foxn1nu/nu nude mouse assessed as log10 clonogens/g tumor at 30 umol/kg, iv measured after 18 hrs (reference value: 7.15 +/- 0.01 to 7.62 +/- 0.2 no unit); assay type: functional
[13] = Aqueous solubility of the compound; assay type: physicochemical
SK-OV-3 = test: Cytotoxicity against human SKOV3 cells under oxic condition relative to hypoxic condition; assay type: functional
HT-29 [14] = test: Cytotoxicity against human HT29 cells under oxic condition relative to hypoxic condition; assay type: functional
Method in brief: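 Log-phase HT29 monolayers exposed to drug for 4 h under aerobic (20% O₂) or anoxic (<20 ppm O₂) conditions, then sulforhodamine B staining 5 days later. IC50 interpolated as the concentration cutting cell density to 50% of same-plate controls. Ratio = IC50(oxic)/IC50(hypoxic), taken as the mean of intraexperiment ratios over 2–6 experiments.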

SMILES | IC50 (SiHa [1]) | IC50 (HT-29 [2]) | Ratio IC50 (SiHa [3]) | IC50 (SiHa [4]) | IC50 (HT-29 [5]) | Ratio IC50 (HT-29 [6]) | Activity (SiHa [7]) | Activity (SiHa [8]) | LCK (SiHa [9]) | other results
COc1cc2cc(C(=O)N3CC(CBr)c4c3cc([N+](=O)[O-])c3cc(S(=O)(=O)NCCO)ccc43)[nH]c2c(OC)c1OC (configuration not stated) | 270 nM | 1350 nM | 10 | 2610 nM | 12300 nM | 10 |  |  |  | 
COc1ccc(/C=C/C(=O)N2CC(CBr)c3c2cc([N+](=O)[O-])c2cc(S(=O)(=O)NCCO)ccc32)cc1 (configuration not stated) | 120 nM | < 100 nM | 17 | 1440 nM | 2450 nM | >25 |  |  |  | 
O=C(c1cc2cc(OCCN3CCOCC3)ccc2[nH]1)N1CC(CBr)c2c1cc([N+](=O)[O-])c1cc(S(=O)(=O)NCCO)ccc21 (configuration not stated) | 280 nM | 440 nM | 43 | 11700 nM | 22400 nM | 52 |  |  |  | 
O=C(/C=C/c1ccc(OCCN2CCOCC2)cc1)N1CC(CBr)c2c1cc([N+](=O)[O-])c1cc(S(=O)(=O)NCCO)ccc21 (configuration not stated) | 90 nM | 80 nM | 41 | 2720 nM | 11200 nM | 286 |  |  |  | 
COc1cc2cc(C(=O)N3CC(CCl)c4c3cc([N+](=O)[O-])c3cc(S(=O)(=O)NCCO)ccc43)[nH]c2c(OC)c1OC (configuration not stated) | 3500 nM | 11000 nM | 16 | 13000 nM | 28000 nM | 2.1 |  |  |  | 
CN(C)CCOc1ccc2[nH]c(C(=O)N3CC(CCl)c4c3cc([N+](=O)[O-])c3cc(S(=O)(=O)NCCO)ccc43)cc2c1 (configuration not stated) | 70 nM | 90 nM | 46 | 2000 nM | 9300 nM | 160 |  |  |  | 
COc1cc2cc(C(=O)N3CC(CBr)c4c3cc([N+](=O)[O-])c3cc(S(=O)(=O)NCCOP(=O)(O)O)ccc43)[nH]c2c(OC)c1OC (configuration not stated) |  |  |  |  |  |  | 3.62 | 6.51 | 1.84 | 
COc1ccc(/C=C/C(=O)N2CC(CBr)c3c2cc([N+](=O)[O-])c2cc(S(=O)(=O)NCCOP(=O)(O)O)ccc32)cc1 (configuration not stated) |  |  |  |  |  |  | 4.5 | 7.07 | 0.87 | 
O=C(c1cc2cc(OCCN3CCOCC3)ccc2[nH]1)N1CC(CBr)c2c1cc([N+](=O)[O-])c1cc(S(=O)(=O)NCCOP(=O)(O)O)ccc21 (configuration not stated) |  |  |  |  |  |  | 2.6 | 6.05 | 2.8 | 
O=C(/C=C/c1ccc(OCCN2CCOCC2)cc1)N1CC(CBr)c2c1cc([N+](=O)[O-])c1cc(S(=O)(=O)NCCOP(=O)(O)O)ccc21 (configuration not stated) |  |  |  |  |  |  |  |  |  | LCK (SiHa [10]): 1.56; Activity (SiHa [11]): 3.78; Activity (SiHa [12]): 7.01
COc1cc2cc(C(=O)N3CC(CCl)c4c3cc([N+](=O)[O-])c3cc(S(=O)(=O)NCCOP(=O)(O)O)ccc43)[nH]c2c(OC)c1OC (configuration not stated) |  |  |  |  |  |  | 4.96 | 7.29 | 0.55 | 
CN(C)CCOc1ccc2[nH]c(C(=O)N3CC(CCl)c4c3cc([N+](=O)[O-])c3cc(S(=O)(=O)NCCOP(=O)(O)O)ccc43)cc2c1 (configuration not stated) |  |  |  |  |  |  | 3.9 | 6.89 | 1.83 | solubility [13]: > 2000 µM
CN(C)CCOc1ccc2[nH]c(C(=O)N3CC(CCl)c4c3cc([N+](=O)[O-])c3cc(S(N)(=O)=O)ccc43)cc2c1 (configuration not stated) |  |  |  |  |  |  |  |  |  | Ratio (SK-OV-3): 275; Ratio (HT-29 [14]): 330
